Results gathered from unrelated publications.
Each line is one published result; the experiments were not run side by side.
Target: G protein-coupled receptor kinase 5 (GRK5, Homo sapiens, UniProt P34947)

Structure (SMILES)	effect on	mode	method	tested at	measurement	result
O=C1NC(=O)c2cc(Nc3ccc(F)cc3)c(Nc3ccc(F)cc3)cc21	cell-free assay	–	–	0.5 µM	remaining signal	101%
Cc1cnc(NC2CCOCC2)nc1-n1cnc(C(=O)NC(CN)c2cc(F)cc(Cl)c2)c1 (centres unmarked)	enzyme activity	inhibitor	radiometric	1 µM	remaining activity	96%
Cc1ccc(Nc2nccc(N(C)c3ccc4c(C)n(C)nc4c3)n2)cc1S(N)(=O)=O	enzyme activity	inhibitor	–	10 µM	inhibition	-10%
CC(C)(C)c1nc2c(s1)c1nc(N)ncc1c1ccc(NS(=O)(=O)c3c(F)cccc3F)c(F)c12	enzyme activity	inhibitor	radiometric	1 µM	remaining activity	84%
Cc1cc(NC(=O)c2cccc3cc(-c4cccc5[nH]nc(N)c45)ccc23)ccc1F	enzyme activity	inhibitor	–	0.1 µM	activity vs control	112%
CNC(=O)c1cc(Oc2ccc(NC(=O)Nc3ccc(Cl)c(C(F)(F)F)c3)cc2)ccn1	enzyme activity	inhibitor	–	0.3 µM	inhibition	7%
O=C(Nc1cnn(-c2csc(C(=O)NC3COC3)c2)c1)Nc1ccccc1Cl	enzyme activity	inhibitor	–	5 µM	remaining activity	98%
CCCOc1ccc(OC)c(F)c1C(=O)c1ccc(C(=O)N[C@@H]2CNC[C@H]2NC(=O)c2ccc3[nH]ncc3c2)cc1	enzyme activity	inhibitor	–	10 µM	remaining activity	114%
CC(C)(C)c1nc(-c2cccc(NS(=O)(=O)c3c(F)cccc3F)c2F)c(-c2ccnc(N)n2)s1	enzyme activity	inhibitor	radiometric	1 µM	remaining activity	85%
CCN(CC)c1ccc(C2=NNC(=O)CC2C)cc1[N+](=O)[O-] (centres unmarked)	enzyme activity	inhibitor	–	10 µM	remaining activity	103%
N#CCCc1ccc2c(c1)-c1[nH]c3ccc([N+](=O)[O-])cc3c1CC(=O)N2	cell-free assay	–	–	0.5 µM	remaining signal	103%
CN1CC(Oc2cnc(C#N)cc2-c2ccn3nc(NC(=O)C4CC4)cc3c2)C1	enzyme activity	inhibitor	–	1 µM	inhibition	3%
Cc1ccc(NC(=O)c2ccc(C)c(C(F)(F)F)c2)cc1C#Cc1nn(C2CCC(O)CC2)c2ncnc(N)c12 (centres unmarked)	cell-free assay	–	–	10 µM	remaining signal	99%
CC(C)(O)[C@H]1CC[C@H](Nc2ccc3ncc(-c4cccc(C(F)(F)F)c4)n3n2)CC1	enzyme activity	inhibitor	–	1 µM	remaining activity	95.1%
CCCS(=O)(=O)Nc1ccc(F)c(C(=O)c2c[nH]c3ncc(-c4ccc(Cl)cc4)cc23)c1F	enzyme activity	inhibitor	–	1 µM	inhibition	< 10%
Cc1sc(C(=O)NC2COC2)cc1-n1cc(NC(=O)Nc2c(F)cccc2Cl)cn1	enzyme activity	inhibitor	–	10 µM	remaining activity	113%
COc1cc2ncnc(Nc3ccc(Oc4ccccc4)cc3C)c2cc1OC	enzyme activity	inhibitor	–	1 µM	inhibition	-2%
COc1cc(Cl)c(C(=O)N[C@@H](CN[C@H]2CC[C@@H](N)CC2)Cc2ccc(C#N)cc2)cc1-c1ccc(CN[C@H](C)c2ccc(C)cc2)o1	enzyme activity	inhibitor	–	1 µM	remaining activity	99%
COc1cc2ncnc(Nc3ccc(Oc4ccccc4)c(C)c3C)c2cc1OC	enzyme activity	inhibitor	–	1 µM	inhibition	0%
Cc1ccc(C(=O)NCc2ccsc2)cc1C#Cc1cn(C(C)C)c2ncnc(N)c12	enzyme activity	inhibitor	–	1 µM	activity vs control	111%
